ChEMBL document CHEMBL4017520, “Discovery, Structure-Activity Relationship, and Antiparkinsonian Effect of a Potent and Brain-Penetrant Chemical Series of Positive Allosteric Modulators of Metabotropic Glutamate Receptor 4” (J Med Chem, 2017)
Blank lines part the entries; values can stand above or below the molecule they belong to. Activity calls are given as the source filed them. The calls are words filed in the database; no cut-off is given here.

Experiments:
[1] = target: T1, Metabotropic glutamate receptor 4 (Homo sapiens, UniProt Q14833); assay: Positive allosteric modulation of recombinant human mGlu4 receptor expressed in HEK293 cells co-expressing Gi/Gq assessed as increase in glutamate-induced calcium flux preincubated for 10 mins followed by glutamate addition measured for 3 mins by Fluo4-AM dye based fluorescence assay; assay type: functional, cell-based; conditions: read-out: EC50
T1 sequence (Q14833 whole entry): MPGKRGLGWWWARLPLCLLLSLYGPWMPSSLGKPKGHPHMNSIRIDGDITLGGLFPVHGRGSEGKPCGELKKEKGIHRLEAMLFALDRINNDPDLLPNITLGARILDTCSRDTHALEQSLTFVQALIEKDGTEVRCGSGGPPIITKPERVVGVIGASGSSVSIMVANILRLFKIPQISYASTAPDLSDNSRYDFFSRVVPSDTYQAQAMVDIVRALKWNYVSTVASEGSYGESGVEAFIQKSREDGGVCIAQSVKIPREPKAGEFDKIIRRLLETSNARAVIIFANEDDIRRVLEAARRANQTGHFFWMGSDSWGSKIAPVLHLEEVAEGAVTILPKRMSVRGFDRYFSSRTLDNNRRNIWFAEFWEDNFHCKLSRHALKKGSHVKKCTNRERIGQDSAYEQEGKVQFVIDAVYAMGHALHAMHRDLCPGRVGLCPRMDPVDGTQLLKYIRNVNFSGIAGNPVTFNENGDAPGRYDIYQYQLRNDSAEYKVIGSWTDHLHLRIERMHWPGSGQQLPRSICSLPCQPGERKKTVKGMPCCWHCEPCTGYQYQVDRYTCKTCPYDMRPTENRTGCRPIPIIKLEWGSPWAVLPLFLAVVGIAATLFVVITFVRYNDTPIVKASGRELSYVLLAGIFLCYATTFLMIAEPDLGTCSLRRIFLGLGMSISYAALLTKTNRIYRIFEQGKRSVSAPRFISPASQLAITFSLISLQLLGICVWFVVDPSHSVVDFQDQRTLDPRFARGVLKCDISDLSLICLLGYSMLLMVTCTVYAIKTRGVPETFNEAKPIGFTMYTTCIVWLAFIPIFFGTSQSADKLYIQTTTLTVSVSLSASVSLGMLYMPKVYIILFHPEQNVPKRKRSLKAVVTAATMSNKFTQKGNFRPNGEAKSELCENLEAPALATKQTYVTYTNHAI

[2] = target: T1, Metabotropic glutamate receptor 4; assay: Positive allosteric modulation of recombinant human mGlu4 receptor expressed in HEK293 cells co-expressing chimeric G protein assessed as increase in EC20 glutamate-induced […]; assay type: functional, cell-based
[3] = target: Metabotropic glutamate receptor 4 (Rattus norvegicus, UniProt P31423); assay: Positive allosteric modulation of rat mGlu4 receptor expressed in HEK293 cells co-expressing Gi/Gq assessed as increase in glutamate-induced calcium flux preincubated for 10 mins followed by glutamate addition measured for 3 mins by Fluo4-AM dye based fluorescence assay; assay type: functional, cell-based
Chain of Metabotropic glutamate receptor 4 (Rattus norvegicus, UniProt P31423) (P31423 whole entry): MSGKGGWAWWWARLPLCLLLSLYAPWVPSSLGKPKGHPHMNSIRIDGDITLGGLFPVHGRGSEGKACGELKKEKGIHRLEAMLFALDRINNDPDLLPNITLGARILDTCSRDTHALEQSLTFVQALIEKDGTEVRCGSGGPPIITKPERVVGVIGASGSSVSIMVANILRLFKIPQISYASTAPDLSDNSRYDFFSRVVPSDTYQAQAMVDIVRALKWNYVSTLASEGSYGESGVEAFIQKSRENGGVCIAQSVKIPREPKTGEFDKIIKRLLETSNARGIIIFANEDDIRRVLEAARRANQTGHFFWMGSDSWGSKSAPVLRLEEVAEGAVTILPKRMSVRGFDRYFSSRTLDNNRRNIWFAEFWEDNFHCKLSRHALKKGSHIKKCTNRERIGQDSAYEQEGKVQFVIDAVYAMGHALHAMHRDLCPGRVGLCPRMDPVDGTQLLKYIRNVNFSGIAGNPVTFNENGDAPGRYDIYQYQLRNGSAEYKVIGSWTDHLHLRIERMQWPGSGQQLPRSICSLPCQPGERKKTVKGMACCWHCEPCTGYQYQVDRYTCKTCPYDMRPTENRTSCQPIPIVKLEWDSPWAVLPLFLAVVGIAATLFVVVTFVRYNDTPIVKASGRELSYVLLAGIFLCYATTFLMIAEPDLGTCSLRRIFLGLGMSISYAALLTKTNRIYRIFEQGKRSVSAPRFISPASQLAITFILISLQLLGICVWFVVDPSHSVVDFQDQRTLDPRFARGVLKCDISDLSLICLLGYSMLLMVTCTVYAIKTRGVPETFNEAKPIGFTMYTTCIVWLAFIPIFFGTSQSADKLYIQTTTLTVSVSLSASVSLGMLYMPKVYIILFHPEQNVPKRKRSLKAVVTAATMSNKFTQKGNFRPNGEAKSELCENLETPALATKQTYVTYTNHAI

[4] = organism: Homo sapiens; assay: Selectivity ratio of compound effect for positive allosteric modulation of recombinant human mGlu4 receptor to compound effect for activity at human mGlu6 receptor
[5] = organism: Rattus norvegicus; assay: Activity at AMPA glutamate receptor in rat cerebral cortex at 10 uM
Procedure, shortened: (§1)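 Inhibition of orthosteric ligand binding to NMDA, AMPA and kainate receptors on rat cerebral cortex membranes, tested up to 10 μM.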

[6] = organism: Rattus norvegicus; assay: Activity at NMDA glutamate receptor in rat cerebral cortex at 10 uM; procedure, shortened: as §1
[7] = organism: Rattus norvegicus; assay: Activity at kainate glutamate receptor in rat cerebral cortex at 10 uM; procedure, shortened: as §1
[8] = Activity at COMT (unknown origin) up to 10 uM; assay type: ADME; conditions: human
[9] = target: Amine oxidase [flavin-containing] A (Homo sapiens, UniProt P21397); assay: Activity at MAO-A (unknown origin) up to 10 uM; assay type: ADME
Chain of Amine oxidase [flavin-containing] A (P21397 whole entry): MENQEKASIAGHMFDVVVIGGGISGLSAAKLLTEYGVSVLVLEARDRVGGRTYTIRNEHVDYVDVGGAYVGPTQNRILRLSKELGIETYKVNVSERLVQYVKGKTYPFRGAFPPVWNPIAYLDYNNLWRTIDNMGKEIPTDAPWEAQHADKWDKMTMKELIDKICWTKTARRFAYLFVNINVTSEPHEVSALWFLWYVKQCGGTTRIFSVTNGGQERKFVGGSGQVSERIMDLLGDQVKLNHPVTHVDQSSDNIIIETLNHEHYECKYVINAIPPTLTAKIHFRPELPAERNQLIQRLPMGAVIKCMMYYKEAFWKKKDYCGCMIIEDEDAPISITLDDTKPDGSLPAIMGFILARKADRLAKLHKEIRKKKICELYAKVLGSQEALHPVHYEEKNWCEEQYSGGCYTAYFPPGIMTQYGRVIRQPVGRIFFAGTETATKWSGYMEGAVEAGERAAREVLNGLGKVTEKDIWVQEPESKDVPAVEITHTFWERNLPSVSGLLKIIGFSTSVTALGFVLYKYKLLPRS

[10] = target: Amine oxidase [flavin-containing] B (Homo sapiens, UniProt P27338); assay: Activity at MAO-B (unknown origin) up to 10 uM; assay type: ADME
Chain of Amine oxidase [flavin-containing] B (P27338 whole entry): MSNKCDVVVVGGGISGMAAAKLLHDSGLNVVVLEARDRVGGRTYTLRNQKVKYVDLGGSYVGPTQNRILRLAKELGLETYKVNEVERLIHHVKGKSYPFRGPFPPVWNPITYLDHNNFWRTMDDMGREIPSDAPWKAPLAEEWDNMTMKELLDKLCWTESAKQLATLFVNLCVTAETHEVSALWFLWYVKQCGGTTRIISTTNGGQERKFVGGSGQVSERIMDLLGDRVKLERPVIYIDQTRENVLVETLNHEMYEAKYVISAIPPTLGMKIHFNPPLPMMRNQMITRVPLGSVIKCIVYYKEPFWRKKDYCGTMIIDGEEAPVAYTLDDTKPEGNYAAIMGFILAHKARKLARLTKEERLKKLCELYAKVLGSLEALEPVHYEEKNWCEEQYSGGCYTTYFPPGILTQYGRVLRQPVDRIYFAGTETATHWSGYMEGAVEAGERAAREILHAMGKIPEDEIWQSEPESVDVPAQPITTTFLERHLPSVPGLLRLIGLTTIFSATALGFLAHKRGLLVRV

[11] = Cmax in Sprague-Dawley rat at 1 mg/kg, iv administered as single dose by LC-MS/MS analysis; assay type: ADME, organism-based; set-up: dose 1 mg/kg, route intravenous; conditions: in vivo
[12] = Half life in Sprague-Dawley rat at 1 mg/kg, iv administered as single dose by LC-MS/MS analysis; assay type: ADME, organism-based; conditions: in vivo
Procedure, shortened: (§2)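 Single iv dose, 1 mg/kg in rat or 2 mg/kg in mouse; plasma PK parameters derived; brain/plasma ratio taken at 1 h postdose (rat) or 30 min postdose (mouse). Mean of 3 rats; 2 mice for mouse Cmax and brain/plasma.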

[13] = AUC (0 to infinity) in Sprague-Dawley rat at 1 mg/kg, iv administered as single dose by LC-MS/MS analysis; assay type: ADME, organism-based; set-up: dose 1 mg/kg, route intravenous, time infinity; conditions: in vivo
[14] = Plasma clearance in Sprague-Dawley rat at 1 mg/kg, iv administered as single dose by LC-MS/MS analysis; assay type: ADME, organism-based; procedure, shortened: as §2
[15] = Volume of distribution in Sprague-Dawley rat at 1 mg/kg, iv administered as single dose by LC-MS/MS analysis; assay type: ADME, organism-based; conditions: in vivo
Procedure, shortened: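 Single intravenous dose: rats 1 mg/kg, mice 2 mg/kg. Plasma concentration–time data yielded Cmax, t1/2, AUC0−∞, plasma clearance and volume of distribution. Values are mean ±SEM of 3 animals.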

[16] = Ratio of drug level in Sprague-Dawley rat brain to plasma at 1 mg/kg, iv after 1 hr post dose administered as single dose by LC-MS/MS analysis; assay type: ADME, organism-based; conditions: read-out: BPR; procedure, shortened: as §2
[17] = Cmax in Sprague-Dawley rat plasma at 10 mg/kg, po administered as single dose by LC-MS/MS analysis; assay type: ADME, organism-based; set-up: dose 10 mg/kg, route oral
Procedure, shortened: (§3)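 Rats given a single oral dose of 10 mg/kg. The first plasma sample was taken at 15 min, and sampling continued to 24 h postdose. Brain was sampled at 30 min. Values are the mean (±SEM) of 3 rats.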

[18] = Tmax in Sprague-Dawley rat plasma at 10 mg/kg, po administered as single dose by LC-MS/MS analysis; assay type: ADME, organism-based
Procedure, shortened: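 Single-dose plasma PK after ip (10 or 30 mg/kg) or oral (10 mg/kg) dosing in rats, and oral 10 mg/kg dosing in mice. […] Values are mean ±SEM of 3 rats or 2 mice.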

[19] = AUC (0 to infinity) in Sprague-Dawley rat plasma at 10 mg/kg, po administered as single dose by LC-MS/MS analysis; assay type: ADME, organism-based; set-up: dose 10 mg/kg, time infinity, route oral; procedure, shortened: as §3
[20] = Drug uptake in Sprague-Dawley rat brain at 10 mg/kg, po after 30 mins post dose administered as single dose by LC-MS/MS analysis; assay type: ADME, organism-based; conditions: read-out: Drug uptake; procedure, shortened: as §3
[21] = test system: Brain; assay: AUC (0 to infinity) in Sprague-Dawley rat brain at 10 mg/kg, po administered as single dose by LC-MS/MS analysis; assay type: ADME, organism-based; set-up: dose 10 mg/kg, time infinity, route oral; conditions: in vivo
Procedure, shortened: (§4)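 Rats given a single oral dose of 10 mg/kg. Brain concentrations were measured at 30, 60 and 90 min postdose, and brain AUC0–inf was determined. Values are the mean of three rats. Lower limit of quantification was 1 ng/mL.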

[22] = organism: Homo sapiens; assay: Selectivity ratio of compound effect for positive allosteric modulation of recombinant human mGlu4 receptor to compound effect for agonist activity at human mGlu8 receptor
[23] = organism: Homo sapiens; assay: Selectivity ratio of compound effect for positive allosteric modulation of recombinant human mGlu4 receptor to compound effect for agonist activity at human mGlu7 receptor
[24] = target: T1, Metabotropic glutamate receptor 4; assay: Positive allosteric modulation of recombinant human mGlu4 receptor expressed in HEK293 cells co-expressing chimeric G protein assessed as increase in glutamate-induced calcium flux after 10 mins by Fluo4-AM dye based fluorescence assay; assay type: functional, cell-based
[25] = target: T1, Metabotropic glutamate receptor 4; assay: Positive allosteric modulation of recombinant human mGlu4 receptor expressed in HEK293 cells co-expressing chimeric Gi/Gq assessed as increase in EC20 glutamate-induced calcium flux at 15 uM preincubated for 10 mins followed by glutamate addition measured for 3 mins by Fluo4-AM dye based fluorescence assay relative to control; assay type: functional, cell-based
[26] = Drug uptake in Sprague-Dawley rat brain at 10 mg/kg, po after 90 mins post dose administered as single dose by LC-MS/MS analysis; assay type: ADME, organism-based; conditions: read-out: Drug uptake; procedure, shortened: as §4
[27] = Drug uptake in Sprague-Dawley rat brain at 10 mg/kg, po after 60 mins post dose administered as single dose by LC-MS/MS analysis; assay type: ADME, organism-based; conditions: read-out: Drug uptake; procedure, shortened: as §4
[28] = Ratio of AUC (0 to infinity) in Sprague-Dawley rat brain to plasma at 10 mg/kg, po administered as single dose by LC-MS/MS analysis; assay type: ADME, organism-based; conditions: read-out: Ratio AUC
[29] = Ratio of drug level in Sprague-Dawley rat brain to plasma at 25 mg/kg, po administered as single dose by LC-MS/MS analysis; assay type: ADME, organism-based; conditions: read-out: BPR
Procedure, shortened: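 Sprague−Dawley rats dosed orally at 25 mg/kg in water; plasma and brain concentrations followed over time to derive brain/plasma ratio.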

[30] = target: T1, Metabotropic glutamate receptor 4; assay: Positive allosteric modulation of recombinant human mGlu4 receptor expressed in HEK293 cells co-expressing chimeric Gi/Gq protein assessed as fold shift of glutamate potency at 3 uM after 10 mins by Fluo4-AM dye based fluorescence assay relative to control
[31] = organism: Rattus norvegicus; assay: Protection against 6-OHDA induced parkinsonian motor deficit in Sprague-Dawley rat after 28 days post surgery; assay type: functional
[32] = test system: Rattus norvegicus; assay: Toxicity in 6-OHDA induced parkinsonian motor deficit Sprague-Dawley rat model assessed as induction of dyskinesia at 20 mg/kg, ip; assay type: organism-based; conditions: in vivo
[33] = test system: Rattus norvegicus; assay: Toxicity in 6-OHDA induced parkinsonian motor deficit Sprague-Dawley rat model assessed as induction of overacting rearing behavior at 20 mg/kg, ip; assay type: organism-based; conditions: in vivo

EC50 [1]: 79 nM
Emax [2]: 70%
EC50 [3]: 47 nM
Selectivity ratio [4]: 15
Activity [5]: inactive
Activity [6]: inactive
Activity [7]: inactive
Activity [8]: Not Active
Activity [9]: Not Active
Activity [10]: Not Active
Cmax [11]: 325 ng/mL
half-life [12]: 0.9 h
AUC(0-inf) [13]: 163 ng·h/mL
clearance [14]: 104 mL/min/kg
Vd [15]: 8.02 L/kg
Kp at 1 h [16]: 8.4
Cmax [17]: 94 ng/mL
Tmax [18]: 1.17 h
AUC(0-inf) [19]: 432 ng·h/mL
concentration at 0.5 h [20]: 458 ng/g
AUC [21]: 2713 ng·h/g
Selectivity ratio [22]: 50
Selectivity ratio [23]: 110
EC50 [24]: 79 nM
Emax [25]: 32%
concentration at 1.5 h [26]: 818 ng/g
concentration at 1 h [27]: 785 ng/g
Kp [28]: 6.6
Kp [29]: ≤ 13.5
fold change (FC) [30]: 10
Compound: O/N=c1\cc(-c2cc3sccc3cn2)oc2ccc(CCCN3CCOCC3)cc12 [FOLIGLURAX]

Compound: N[C@@H](Cc1ccc(O)c(O)c1)C(=O)O [LEVODOPA]
Activity [31]: Dose-dependent effect
Activity [32]: Non-Toxic
Activity [33]: Toxic
